Values after ≈ are worked out from the molar mass of the structure shown.
Columns and labels:
Bacillus cereus = experiment: Antibacterial activity against Bacillus cereus ATCC 11778 by double-dilution technique; assay type: functional
Summary of the method: (§1)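 MIC measured against each bacterial strain using a double-dilution series of each compound. Every determination was run in duplicate or triplicate.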

Listeria monocytogenes = experiment: Antibacterial activity against Listeria monocytogenes ATCC 19115 by double-dilution technique; assay type: functional
Summary of the method: (§2)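 Double-dilution series of each compound against each strain, reported as MIC. Runs done in duplicate or triplicate.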

Bacillus subtilis [1] = experiment: Antibacterial activity against Bacillus subtilis 168 harboring AAC(6')/APH(2'')-pRB374 by double-dilution technique; assay type: functional
Bacillus subtilis [2] = experiment: Antibacterial activity against Bacillus subtilis 168 by double-dilution technique; assay type: functional; summary of the method: as §2
Streptococcus pyogenes = experiment: Antibacterial activity against Streptococcus pyogenes Serotype M12 MGAS9429 by double-dilution technique; assay type: functional; summary of the method: as §1
[3] = Drug metabolism assessed as enhanced intracellular survival protein (unknown origin)-mediated conversion at 100 uM by micro plate reader analysis relative to tobramycin; assay type: ADME
Summary of the method: (§3)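 Ellman assay: CoASH release coupled to DTNB (2 mM), read at 412 nm every 30 s for 1 h at 25 °C. Compound at 100 μM. Conditions by enzyme: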

[4] = Drug metabolism assessed as aminoglycoside 2'-N-acetyltransferase Ic (unknown origin)-mediated conversion at 100 uM by micro plate reader analysis relative to tobramycin; assay type: ADME; summary of the method: as §3
[5] = Drug metabolism assessed as aminoglycoside 3-N-acetyltransferase AAC(3)-IV (unknown origin)-mediated conversion at 100 uM by micro plate reader analysis relative to tobramycin; assay type: ADME; summary of the method: as §3
Escherichia coli [6] = experiment: Inhibition of protein synthesis in Escherichia coli S30 extracts after 90 mins by coupled transcription/translation assay; assay type: functional; conditions: 1.5 h
Summary of the method: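 E. coli extract coupled transcription/translation with luciferase reporter. Reactions with varying compound concentrations ran 90 min at 37 °C, were chilled on ice, then diluted in Tris-phosphate pH 7.8 buffer containing DTT, glycerol, Triton X-100 and BSA. Luminescence was read immediately after adding luciferase reagent. IC50 came from concentration-response fits of at least two independent experiments.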

[7] = system: Staphylococcus epidermidis; experiment: Antibacterial activity against biofilm negative Staphylococcus epidermidis ATCC 12228 by double-dilution technique; assay type: functional; summary of the method: as §1
Bacillus anthracis = experiment: Antibacterial activity against Bacillus anthracis 34F2 Sterne by double-dilution technique; assay type: functional; summary of the method: as §2
Haemophilus influenzae = experiment: Antibacterial activity against Haemophilus influenzae ATCC 51907 by double-dilution technique; assay type: functional; summary of the method: as §1
Escherichia coli [8] = experiment: Antibacterial activity against Escherichia coli MC1061 by double-dilution technique; assay type: functional; summary of the method: as §2
Staphylococcus aureus [9] = experiment: Antibacterial activity against Staphylococcus aureus ATCC 29213 by double-dilution technique; assay type: functional; summary of the method: as §2
Staphylococcus aureus [10] = experiment: Antibacterial activity against Staphylococcus aureus expressing NorA by double-dilution technique; assay type: functional; summary of the method: as §2
[11] = system: Mycolicibacterium smegmatis; experiment: Antibacterial activity against Mycobacterium smegmatis str. MC2 155 by double-dilution technique; assay type: functional

| Structure (SMILES) | MIC (Bacillus cereus) [µg/mL] | MIC (Listeria monocytogenes) [µg/mL] | MIC (Bacillus subtilis [1]) [µg/mL] | MIC (Bacillus subtilis [2]) [µg/mL] | MIC (Streptococcus pyogenes) [µg/mL] | fold change (FC) [3] | fold change (FC) [4] | fold change (FC) [5] | IC50 (Escherichia coli [6]) [µM] | MIC [7] [µg/mL] | MIC (Bacillus anthracis) [µg/mL] | MIC (Haemophilus influenzae) [µg/mL] | MIC (Escherichia coli [8]) [µg/mL] | MIC (Staphylococcus aureus [9]) [µg/mL] | MIC (Staphylococcus aureus [10]) [µg/mL] | MIC [11] [µg/mL] |
| --- | --- | --- | --- | --- | --- | --- | --- | --- | --- | --- | --- | --- | --- | --- | --- | --- |
| NC[C@H]1O[C@H](O[C@H]2[C@H](O)[C@@H](O[C@@H]3O[C@H](CSCCOCCSCC(=O)N[C@H](CO)[C@H](O)c4ccc([N+](=O)[O-])cc4)[C@@H](O)[C@H](N)[C@H]3O)[C@H](N)C[C@@H]2N)[C@H](N)C[C@@H]1O | > 150 | > 150 | > 150 | 150 (≈ 179 µM) | 8 (≈ 9.52 µM) | 2.9 | 2 | 1.8 | 1.49 | 8 (≈ 9.52 µM) | > 150 | 150 (≈ 179 µM) | > 150 | > 150 | > 150 | 18.8 (≈ 22.4 µM) |
| CCC[C@@H]1C[C@@H](C(=O)N[C@H]([C@H]2O[C@H](SC)[C@H](O)[C@@H](O)[C@H]2O)[C@@H](C)SCCOCCSCC(=O)N[C@H](CO)[C@H](O)c2ccc([N+](=O)[O-])cc2)N(C)C1 | 18.8 (≈ 24.1 µM) | 75 (≈ 96.3 µM) | > 150 | 18.8 (≈ 24.1 µM) | > 128 |  |  |  | 14.7 | 4 (≈ 5.13 µM) | 2.3 (≈ 2.95 µM) | 75 (≈ 96.3 µM) | 9.4 (≈ 12.1 µM) | 18.8 (≈ 24.1 µM) | 18.8 (≈ 24.1 µM) | > 150 |
| CCC[C@@H]1C[C@@H](C(=O)NC([C@H]2O[C@H](SC)[C@H](O)[C@@H](O)[C@H]2O)[C@@H](C)SCCOCCSSCCOCCSC[C@H]2O[C@@H](O[C@@H]3[C@@H](O)[C@H](O[C@H]4O[C@H](CN)[C@@H](O)C[C@H]4N)[C@@H](N)C[C@H]3N)C(O)[C@@H](N)[C@@H]2O)N(C)C1 (single isomer, unassigned) | 9.4 (≈ 8.45 µM) | 18.8 (≈ 16.9 µM) | 150 (≈ 135 µM) | 1.2 (≈ 1.08 µM) | 64 (≈ 57.5 µM) | 2.6 | 1.6 | 1.4 | 0.98 | 2 (≈ 1.8 µM) | 2.3 (≈ 2.07 µM) | 75 (≈ 67.4 µM) | 4.7 (≈ 4.22 µM) | 2.3 (≈ 2.07 µM) | 4.7 (≈ 4.22 µM) | 4.7 (≈ 4.22 µM) |
| O=C(CSCCOCCS)N[C@H](CO)[C@H](O)c1ccc([N+](=O)[O-])cc1 | 150 (≈ 384 µM) | > 150 | > 150 | > 150 | 128 (≈ 328 µM) |  |  |  | 48.7 | > 128 | 150 (≈ 384 µM) | > 150 | 37.5 (≈ 96 µM) | > 150 | > 150 | > 150 |
| O=C(N[C@H](CO)[C@H](O)c1ccc([N+](=O)[O-])cc1)C(Cl)Cl [CHLORAMPHENICOL] | 4.7 (≈ 14.5 µM) | 9.4 (≈ 29.1 µM) | 1.2 (≈ 3.71 µM) | 2.3 (≈ 7.12 µM) | 4 (≈ 12.4 µM) |  |  |  | 6.4 | 8 (≈ 24.8 µM) | 4.7 (≈ 14.5 µM) | 0.6 (≈ 1.86 µM) | < 0.3 | 9.4 (≈ 29.1 µM) | 4.7 (≈ 14.5 µM) | 18.8 (≈ 58.2 µM) |
| CCC[C@@H]1C[C@@H](C(=O)N[C@H]([C@H]2O[C@H](SC)[C@H](O)[C@@H](O)[C@H]2O)[C@@H](C)SCCOCCSSCCOCCS[C@H](C)[C@H](NC(=O)[C@@H]2C[C@@H](CCC)CN2C)[C@H]2O[C@H](SC)[C@H](O)[C@@H](O)[C@H]2O)N(C)C1 | 2.3 (≈ 2.19 µM) | 4.7 (≈ 4.47 µM) | > 150 | 2.3 (≈ 2.19 µM) | > 128 |  |  |  | 6.1 | 1 (≈ 0.951 µM) | 2.3 (≈ 2.19 µM) | 37.5 (≈ 35.7 µM) | 9.4 (≈ 8.94 µM) | 0.6 (≈ 0.571 µM) | 0.6 (≈ 0.571 µM) | 18.8 (≈ 17.9 µM) |
| NC[C@H]1O[C@H](O[C@H]2[C@H](O)[C@@H](O[C@@H]3O[C@H](CSCCOCCSSCCOCCSC[C@H]4O[C@@H](O[C@@H]5[C@@H](O)[C@H](O[C@H]6O[C@H](CN)[C@@H](O)C[C@H]6N)[C@@H](N)C[C@H]5N)[C@H](O)[C@@H](N)[C@@H]4O)[C@@H](O)[C@H](N)[C@H]3O)[C@H](N)C[C@@H]2N)[C@H](N)C[C@@H]1O | 75 (≈ 63.9 µM) | 37.5 (≈ 32 µM) | 37.5 (≈ 32 µM) | 0.6 (≈ 0.511 µM) | 64 (≈ 54.5 µM) | 4.1 | 2.4 | 2 | 0.27 | 16 (≈ 13.6 µM) | 37.5 (≈ 32 µM) | 9.4 (≈ 8.01 µM) | 18.8 (≈ 16 µM) | 37.5 (≈ 32 µM) | 9.4 (≈ 8.01 µM) | 2.3 (≈ 1.96 µM) |
| NC[C@H]1O[C@H](O[C@H]2[C@H](O)[C@@H](O[C@@H]3O[C@H](CSCCOCCSSCCOCCSCC(=O)N[C@H](CO)[C@H](O)c4ccc([N+](=O)[O-])cc4)[C@@H](O)[C@H](N)[C@H]3O)[C@H](N)C[C@@H]2N)[C@H](N)C[C@@H]1O | 150 (≈ 154 µM) | 18.8 (≈ 19.3 µM) | 150 (≈ 154 µM) | 4.7 (≈ 4.81 µM) | 16 (≈ 16.4 µM) | 2.6 | 1.6 | 1.4 | 1 | 16 (≈ 16.4 µM) | 75 (≈ 76.8 µM) | 37.5 (≈ 38.4 µM) | 4.7 (≈ 4.81 µM) | 150 (≈ 154 µM) | 9.4 (≈ 9.63 µM) | 4.7 (≈ 4.81 µM) |
| CCC[C@@H]1C[C@@H](C(=O)N[C@@H]([C@H]2O[C@H](SC)[C@H](O)[C@@H](O)[C@H]2O)[C@H](C)Cl)N(C)C1 [CLINDAMYCIN] |  | 4.7 (≈ 11.1 µM) | > 150 |  | 1 (≈ 2.35 µM) |  |  |  | 18.1 | 1 (≈ 2.35 µM) | < 0.3 | 4.7 (≈ 11.1 µM) | 2.3 (≈ 5.41 µM) |  |  | 9.4 (≈ 22.1 µM) |
| O=C(CSCCOCCSSCCOCCSCC(=O)N[C@H](CO)[C@H](O)c1ccc([N+](=O)[O-])cc1)N[C@H](CO)[C@H](O)c1ccc([N+](=O)[O-])cc1 | 75 (≈ 96.3 µM) | 9.4 (≈ 12.1 µM) | > 150 | 150 (≈ 193 µM) | > 128 |  |  |  | 25.6 | > 64 | 75 (≈ 96.3 µM) | 150 (≈ 193 µM) | 18.8 (≈ 24.1 µM) | 0.6 (≈ 0.77 µM) | > 150 | > 150 |
| NC[C@H]1O[C@H](O[C@H]2[C@H](O)[C@@H](O[C@H]3O[C@H](CO)[C@@H](O)[C@H](N)[C@H]3O)[C@H](N)C[C@@H]2N)[C@H](N)C[C@@H]1O [TOBRAMYCIN] | 75 (≈ 160 µM) | 18.8 (≈ 40.2 µM) | 9.4 (≈ 20.1 µM) | 2.3 (≈ 4.92 µM) | 64 (≈ 137 µM) |  |  |  | 0.015 | 0.3 (≈ 0.642 µM) | 9.4 (≈ 20.1 µM) | 18.8 (≈ 40.2 µM) | 9.4 (≈ 20.1 µM) | 37.5 (≈ 80.2 µM) | 9.4 (≈ 20.1 µM) | 0.6 (≈ 1.28 µM) |
| NC[C@H]1O[C@H](O[C@H]2[C@H](O)[C@@H](O[C@@H]3O[C@H](CSCCOCCS)[C@@H](O)[C@H](N)[C@H]3O)[C@H](N)C[C@@H]2N)[C@H](N)C[C@@H]1O | 150 (≈ 255 µM) | 18.8 (≈ 32 µM) | 75 (≈ 128 µM) | 2.3 (≈ 3.91 µM) | 128 (≈ 218 µM) |  |  |  | 0.43 | 16 (≈ 27.2 µM) | 37.5 (≈ 63.8 µM) | 37.5 (≈ 63.8 µM) | 18.8 (≈ 32 µM) | 75 (≈ 128 µM) | 18.8 (≈ 32 µM) | 2.3 (≈ 3.91 µM) |
| CCC[C@@H]1C[C@@H](C(=O)N[C@H]([C@H]2O[C@H](SC)[C@H](O)[C@@H](O)[C@H]2O)[C@@H](C)SCCOCCSSCCOCCSCC(=O)N[C@@H](CO)[C@H](O)c2ccc([N+](=O)[O-])cc2)N(C)C1 | 2.3 (≈ 2.51 µM) | 4.7 (≈ 5.14 µM) | > 150 | 2.3 (≈ 2.51 µM) | > 128 |  |  |  | 18.3 | 2 (≈ 2.19 µM) | < 0.3 | 150 (≈ 164 µM) | 4.7 (≈ 5.14 µM) | 0.6 (≈ 0.656 µM) | < 0.3 | 18.8 (≈ 20.5 µM) |
| O=C(CSCCOCCSCC(=O)N[C@H](CO)[C@H](O)c1ccc([N+](=O)[O-])cc1)N[C@H](CO)[C@H](O)c1ccc([N+](=O)[O-])cc1 | > 150 | > 150 | > 150 | > 150 | > 128 |  |  |  | 32.9 | > 64 | > 150 | > 150 | > 150 | > 150 | > 150 | > 150 |
| CCC[C@@H]1C[C@@H](C(=O)N[C@H]([C@H]2O[C@H](SC)[C@H](O)[C@@H](O)[C@H]2O)[C@@H](C)SCCOCCS)N(C)C1 | 9.4 (≈ 17.8 µM) | 37.5 (≈ 71.2 µM) | > 150 | 9.4 (≈ 17.8 µM) | 2 (≈ 3.8 µM) |  |  |  | > 100 | 4 (≈ 7.59 µM) | 2.3 (≈ 4.37 µM) | 75 (≈ 142 µM) | 37.5 (≈ 71.2 µM) | 4.7 (≈ 8.92 µM) | 1.2 (≈ 2.28 µM) | 75 (≈ 142 µM) |
